# Scp-1 inhibitor: inhibitors of human Scp-1 phosphatase; Q9GZU7; inhibition, % at 20 µM; Recombinant Scp1, phosphopeptide, malachite green phosphate absorbance; 340,000 compounds, 0.88% hits;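 active = inhibition above about 50% at 20 µM, limit read from the data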;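 also: plate controls were DMSO wells with enzyme for no effect and wells lacking enzyme for full effect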
# Target sequence (Q9GZU7 76-261 limits assumed): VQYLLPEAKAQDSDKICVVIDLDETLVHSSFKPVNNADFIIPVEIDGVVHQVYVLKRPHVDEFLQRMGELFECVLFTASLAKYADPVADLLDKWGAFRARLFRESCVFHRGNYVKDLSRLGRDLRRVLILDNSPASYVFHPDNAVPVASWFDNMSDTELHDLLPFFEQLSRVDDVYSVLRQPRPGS
#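 Times: enzyme reaction 45 min at room temperature, colour 5 min, stabilisation 30 min. Material: SCP-1 catalytic fragment, aa 76-261. Medium: Acidic Tris acetate buffer with magnesium and detergent. Signal: colorimetric free-phosphate detection, absorbance 630 nm. Read-out basis: % inhibition of SCP-1 phosphate liberation. Reagent: Phosphorylated 17-residue peptide substrate.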
# LMPTP inh: LMPTP (human) inhibition. P24666. inhibition, % at 20 µM. recombinant LMPTP-A, OMFP fluorogenic substrate, fluorescence intensity. 360,000 compounds, 0.22% hits;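 active = compounds that cut the enzyme signal by at least half of the control window in the single-dose screen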;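 also: plate controls were DMSO wells with enzyme plus substrate for no effect and substrate without enzyme for full effect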
# Target sequence (P24666 whole entry, looked up): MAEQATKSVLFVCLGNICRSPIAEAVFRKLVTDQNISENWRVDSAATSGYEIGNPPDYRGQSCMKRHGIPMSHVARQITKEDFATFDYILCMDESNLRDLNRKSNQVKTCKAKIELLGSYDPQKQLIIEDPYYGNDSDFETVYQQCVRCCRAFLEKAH
#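 Assay system: LMPTP-A enzyme. Input: 0.625 nM LMPTP-A final. Probe or stimulus: 400 µM OMFP. Compound dosing: single 20 µM dose. Schedule: 50 min dark incubation at room temperature. Detection: fluorescence intensity of OMFP turnover product. Read-out: percent inhibition versus substrate-only and uninhibited controls. Benchmarks: no-enzyme low control, uninhibited high control.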
# STEP inh: inhibitors of human striatal-enriched phosphatase STEP; AID 588621; recombinant STEP, OMFP fluorogenic substrate, fluorescence; P54829; 360,000 compounds, 0.25% hits; inhibition, % at 20 µM;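 active = inhibition at 20 µM, scaled per plate between control wells, above about 37%, limit read from the data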;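 also: 0% = DMSO with enzyme and substrate and 100% = substrate only without enzyme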
#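 System: STEP (striatal-enriched tyrosine phosphatase) enzyme, cell-free; medium: Bis-Tris pH 6.0 buffer with DTT, detergent; dosing: 20 µM, 1% DMSO; times: reaction 20 min, ambient temperature; detection: fluorescence, 480/540 nm; read-out basis: normalized % inhibition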
# PP1 counter: blocks human PP1-alpha phosphatase, a PP5 counter-screen | P62136 | purified PP1alpha, OMFP fluorescence | inhibition, % at 6.7 µM | 320,000 compounds, 0.9% hits;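 active = inhibition above the mean inhibition of all tested compounds plus 3 SD, computed separately for each screening campaign, cut at about 15% in these data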
# PP5 inh: inhibitors of human protein phosphatase 5 (PP5); inhibition, % at 6.7 µM; P53041; 320,000 compounds, 0.18% hits; purified PP5c, OMFP substrate fluorescence;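 active = inhibition above the campaign's mean inhibition across all tested compounds plus 3 SD, cut at about 9.5% in these data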;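 also: 0% = DMSO only and 100% = 100 µM cantharidin control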
# PP5 conf: PP5 (human) inhibition, confirmation; shares compounds with PP5 inh; Purified PP5, fluorogenic phosphatase substrate, fluorescence; inhibition, % at 6.7 µM; 460 compounds, 22% hits; AID 2331; in the data active = inhibition above about 9.5%
# PP1 counter 3x: inhibits human PP1 phosphatase in PP5 counter-screen | shares compounds with PP5 inh | PP1 enzyme, fluorescent phosphatase substrate | inhibition, % at 6.7 µM | 460 compounds, 4% hits | AID 2355; in the data active = inhibition above about 16%
# PP1 inh confirm: human PP1 phosphatase inhibition, confirmation | 1,900 compounds, 52% hits | inhibition, % at 6.7 µM | shares compounds with PP1 counter | purified PP1alpha, OMFP substrate fluorescence;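 active = mean PP1 inhibition above a set limit taken from the earlier primary screen, cut at about 15% in these data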
# PP5 counter: inhibits human PP5 phosphatase in PP1 counter-screen; shares compounds with PP1 counter; purified PP5c, OMFP fluorescence; 1,900 compounds, 4% hits; AID 2360; inhibition, % at 6.7 µM;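 active = mean PP5 inhibition over triplicate wells above about 9.5% taken from the earlier PP1 screen, limit read from the data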
# Starred values were filed as active, the others as inactive; nt = no result given. Hits are enriched below; roughly 1.9% of the tested compounds scored in any of these assays.
SMILES,Scp-1 inhibitor,LMPTP inh,STEP inh,PP1 counter,PP5 inh,PP5 conf,PP1 counter 3x,others
O=C(O)CSCCOc1ccc(OCCSCC(=O)O)cc1,-7.8,-1.7,-2.8,-0.4,1.9,nt,nt,
Cc1cc(=O)oc2cc(OC(C)C(=O)N3CCOCC3)ccc12 (stereo not drawn),-4.9,-1.9,-4.8,-3.2,-0.4,nt,nt,
COC(=O)C1=C(CSc2nccn2C)NC(=O)NC1c1cc(C)ccc1C (stereo not drawn),-6.4,-0.1,-0.3,-3.9,9.9*,-3.9,-3.9,
COc1cccc(C2C(C(=O)c3cc4ccccc4o3)=C(O)C(=O)N2CCN2CCOCC2)c1 (stereo not drawn),2.6,-1.1,0.5,0.9,1.7,nt,nt,
COc1cccc(/C=C/C(=O)OCC(=O)c2ccc3c(c2)NC(=O)CO3)c1,15.4,5.1,3.9,32.9*,1.4,nt,nt,PP1 inh confirm=27.8*;PP5 counter=-2.5
Cc1cc([N+](=O)[O-])ccc1N,1.4,0.6,0.3,-3.4,0.9,nt,nt,
O=C1N=C(N2CCN(c3cccc4ccccc34)CC2)S/C1=C/c1cccs1,-10.4,3.9,2.9,23.6*,3.2,nt,nt,PP1 inh confirm=18.9*;PP5 counter=-2.5
CC1(C)Cc2c(C#N)c(N3CCN(C(=O)c4ccccc4)CC3)nc(-c3ccco3)c2CS1,-3.6,1.7,2.9,15.5*,1.4,nt,nt,
O=Cc1coc2c(ccc3ccccc32)c1=O,nt,nt,nt,6.4,-0.1,nt,nt,
Cc1cc(NCCCn2ccnc2)n2nc(C)c(-c3ccccc3)c2n1,2.2,3.0,-9.3,1.3,-0.9,nt,nt,
O=C(NCCC1CCCCN1S(=O)(=O)c1ccc(Cl)cc1)C(=O)NCc1ccncc1 (stereo not drawn),-6.9,-0.5,2.3,30.7*,2.1,nt,nt,PP1 inh confirm=-2.5;PP5 counter=0.9
O=C1CCCC2=C1C1(O)C(=O)c3ccccc3C1(O)O2 (stereo not drawn),-15.0,3.6,0.5,9.5,16.9*,45.1*,2.7,
CCCOC(=O)CC1C(=O)NCCN1Cc1cc(OC)cc(OC)c1 (stereo not drawn),-0.7,-1.4,-0.8,0.3,0.9,nt,nt,
COC(=O)c1ccccc1NC(=O)c1ccc(COc2cccc3ccccc23)o1,-12.6,4.9,4.0,24.7*,4.2,nt,nt,PP1 inh confirm=18.9*;PP5 counter=-1.0
CN(CC(=O)Nc1ccccc1Br)C(=O)CNC(=O)c1ccc(Oc2ccccc2)cc1,-1.8,0.4,0.3,-0.7,1.7,nt,nt,
CCOC(=O)c1ccc(NC(=O)CSc2nnc(-c3cccs3)n2CC)cc1,-0.3,-0.8,-1.9,1.8,0.8,nt,nt,
O=C(N/N=C/c1cc([N+](=O)[O-])cc([N+](=O)[O-])c1O)/C(=C\c1cccs1)NC(=O)c1ccccc1,-3.1,1.4,2.8,20.7*,1.4,nt,nt,PP1 inh confirm=30.4*;PP5 counter=-2.5
O=C1Nc2ccccc2/C1=N\N=C\C1=C(N2CCOCC2)C(=C\c2ccccc2)/CC1,nt,12.9,10.8,-7.5,0.4,nt,nt,
CCCOc1ccc(S(=O)(=O)NCCCN2CCOCC2)c2ccccc12,-4.5,-1.0,-2.0,1.6,-0.5,nt,nt,
O=C(O)CCC(=O)N1CCc2cc(S(=O)(=O)N(CCc3ccccc3)Cc3ccccc3)ccc21,-12.2,0.8,2.5,19.9*,4.4,nt,nt,PP1 inh confirm=15.2*;PP5 counter=-4.1
Cc1ccc(/C(O)=C2\C(=O)C(=O)N(C)C2c2ccc(Br)cc2)cc1 (stereo not drawn),-4.7,0.0,3.3,6.2,10.4*,-6.6,-2.3,
CN1OC[C@@H]2CN(Cc3ccccc3)[C@H](c3ccc(N4CCCCC4)cc3)C[C@@H]21,nt,0.4,5.8,nt,nt,nt,nt,
COc1cc(/C=C2\SC(=S)N(CCC(=O)Nc3ccc(O)cc3)C2=O)cc(OC)c1OC,-12.3,-0.7,-1.1,4.7,1.8,nt,nt,
O=C(NC(=S)N(Cc1ccccc1)c1ccccn1)C1CCCCC1,-4.4,-1.7,1.1,-1.1,-1.5,nt,nt,
O=[N+]([O-])c1ccc(N(c2ccccc2)c2ccccc2)cc1,-14.2,3.4,4.1,-2.1,9.9*,-2.4,-1.2,
